Measurements taken from PMC7993319 (Clinical and Translational Science, 2020).
Like-named read-outs stand apart in the source and are kept apart here.

Experiments:
[1] = cited from earlier work
[2] = assay type: in vivo, human (patients with ALK‐positive NSCLC); conditions: for Crizotinib Cmin,ss: enrolled patient; for AUC(0-t): human, oral, Crizotinib AUC0–12, enrolled patient
In short: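 Patients on standard oral ALK inhibitor (250 mg b.i.d., ≥14 days) with trough <310 ng/mL got oral CYP3A inhibitor 150 mg q.d. from day 2 for 14 days. Plasma sampled predose and 0.5–12 h (11 points) on days 1 and 15, plus trough on day 8. LC-MS/MS with ether extraction, isotope-labelled internal standard, 1–5,000 ng/mL. AUC0–12 by noncompartmental analysis.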

[3] = Safety monitoring in the trial; assay type: in vivo, human (patient with ALK‐positive NSCLC)
In short: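 Safety was monitored by physical examination and laboratory tests on days 1 and 15, with safety visits on days 8 and 29. Triplicate 12-lead recordings were taken predose on day 1 (before the oral CYP3A inhibitor, 150 mg q.d. from day 2) and on days 8 and 15 of co-treatment with the ALK inhibitor. QT was corrected by Fridericia.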

[4] = co‐administration of CYP3A‐inducing rifampin; cited from earlier work
[5] = tested on: NSCLC; conditions: cited from earlier work
[6] = tested on: ALK; conditions: lactam metabolite, two diastereoisomers; cited from earlier work

Compound: CCc1cc2c(cc1N1CCC(N3CCOCC3)CC1)C(C)(C)c1[nH]c3cc(C#N)ccc3c1C2=O [alectinib]
- Increase of combined AUC of alectinib and the M4 metabolite ([1]; administration of the CYP3A inhibitor posaconazole): 36%
- CYP3A contribution to clearance ([1]; alectinib): 40–50%

Compound: C[C@@H](Oc1cc(-c2cnn(C3CCNCC3)c2)cnc1N)c1c(Cl)ccc(F)c1Cl [crizotinib]
- Mean crizotinib Cmin,ss at screening ([2]; 7 screened patients, oral crizotinib 250 mg b.i.d., steady state, plasma): 279 ± 77 ng/mL
- AUC0–12 ratio ([2]; crizotinib with cobicistat (14 days) vs baseline): 1.78
- Crizotinib Cmin,ss ([2]; day 1, before cobicistat, crizotinib 250 mg b.i.d.): 158 ng/mL
- Crizotinib Cmin,ss ([2]; day 8, with oral cobicistat 150 mg q.d.): 308 ng/mL
- AUC(0-t) ([2]; plasma, after 14 days of cobicistat treatment): 3920 ng·h/mL
- AUC(0-t) ([2]; plasma, baseline (before cobicistat), steady state): 2210 ng·h/mL
- Underexposed patients (Cmin,ss < 310 ng/mL) ([2]; unselected NSCLC population screened (5 of 7 patients)): 71%
- Increase of crizotinib AUC0–12 ([2]; with cobicistat for 14 days vs before cobicistat): 78%
- QTcF ([3]; before cobicistat treatment, on crizotinib, triplicate ECG): 394 ms
- Heart rate ([3]; day 1, before cobicistat, on crizotinib): 56 bpm
- Decrease of crizotinib AUC [4]: 72%
- Hazard ratio (progression-free survival model) ([5]; lowest quartile vs. the combined upper three quartiles, 90% confidence interval: 1.62–6.36): 3.2
- ORR ([5]; quartile with the highest Cmin,ss): 60–75%
- ORR ([5]; quartile with the lowest Cmin,ss (< 310 ng/mL)): 24–47%

Compound: CCc1cc2c(cc1N1CCC(NCCO)CC1)C(C)(C)c1[nH]c3cc(C#N)ccc3c1C2=O [M4]
- Activity of metabolite relative to alectinib [1]: equipotently active

Compound: C[C@@H](Oc1cc(-c2cnn(C3CCNC(=O)C3)c2)cnc1N)c1c(Cl)ccc(F)c1Cl (some centres unmarked) [PF‐06260182]
- ALK‐inhibiting activity [6]: 4–8%

Compound: CC(C)c1nc(CN(C)C(=O)N[C@@H](CCN2CCOCC2)C(=O)N[C@H](CC[C@H](Cc2ccccc2)NC(=O)OCc2cncs2)Cc2ccccc2)cs1 [cobicistat]
- QTcF ([3]; day 8 of cobicistat treatment, with crizotinib): 410 ms
- Heart rate ([3]; day 15, crizotinib plus cobicistat): 54 bpm
- QTcF ([3]; day 15 of cobicistat treatment, with crizotinib): 413 ms
- Safety signals / adverse events ([3]; single patient, crizotinib 250 mg b.i.d. plus cobicistat 150 mg q.d. for 14 days): No safety signals occurred
- Laboratory changes ([3]; single patient, crizotinib plus cobicistat): no significant laboratory changes except a grade I increase in transaminases
